Experimental data: ChEMBL document CHEMBL3259629, “Discovery and optimization of piperidyl-1,2,3-triazole ureas as potent, selective, and in vivo-active inhibitors of α/β-hydrolase domain containing 6 (ABHD6)” (J Med Chem, 2013)
The source made the active and inactive calls. The rule behind the calls is not given here.

Legend:
[1] = target: T1, Lysosomal Pro-X carboxypeptidase (Mus musculus) (UniProt Q7TMR0); conditions: Neuro2a, 3 nM
T1 sequence (whole entry): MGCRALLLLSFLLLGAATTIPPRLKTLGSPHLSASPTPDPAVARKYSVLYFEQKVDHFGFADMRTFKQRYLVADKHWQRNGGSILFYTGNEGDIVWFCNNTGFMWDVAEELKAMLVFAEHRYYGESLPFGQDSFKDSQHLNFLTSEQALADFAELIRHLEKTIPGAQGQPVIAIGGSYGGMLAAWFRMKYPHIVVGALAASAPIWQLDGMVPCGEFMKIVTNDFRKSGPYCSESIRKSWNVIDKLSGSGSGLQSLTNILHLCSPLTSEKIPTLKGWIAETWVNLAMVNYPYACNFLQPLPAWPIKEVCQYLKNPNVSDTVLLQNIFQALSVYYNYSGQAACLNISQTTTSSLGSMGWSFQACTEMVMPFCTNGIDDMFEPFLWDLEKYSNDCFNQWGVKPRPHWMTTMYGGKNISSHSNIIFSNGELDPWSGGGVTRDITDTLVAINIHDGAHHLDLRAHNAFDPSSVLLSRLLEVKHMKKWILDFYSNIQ

[2] = system: Mus musculus; test: In vivo inhibition of ABHD6 in C57Bl/6 mouse liver at 20 mg/kg, ip after 4 hrs by FP-rhodamine/HT-10-labelled gel-based competitive assay; type: functional, organism-based; parameters: dose 20 mg/kg
In short: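 C57Bl/6 mice dosed i.p. at 1–40 mg kg⁻¹ in 18:1:1 saline/ethanol/PEG40, 10 μL g⁻¹, for 4 hr, then killed. Brain and liver membrane proteomes labelled with FP-rhodamine or HT-01 (1 μM, 30 min, 37 °C) and resolved by SDS-PAGE with in-gel fluorescence scanning.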

[3] = target: T2, Rhomboid-related protein 4 (Mus musculus) (UniProt Q8BHC7); conditions: Neuro2a, 3 nM
T2 sequence (whole entry): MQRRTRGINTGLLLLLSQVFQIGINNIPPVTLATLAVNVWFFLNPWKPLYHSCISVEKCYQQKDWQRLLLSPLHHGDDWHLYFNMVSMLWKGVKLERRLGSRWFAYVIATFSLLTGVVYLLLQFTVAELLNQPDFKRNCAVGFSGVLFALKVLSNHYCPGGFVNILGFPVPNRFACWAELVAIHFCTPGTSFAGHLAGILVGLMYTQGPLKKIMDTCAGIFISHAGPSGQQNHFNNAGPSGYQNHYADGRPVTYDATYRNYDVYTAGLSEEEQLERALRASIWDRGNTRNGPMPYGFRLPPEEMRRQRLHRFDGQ

[4] = target: Acyl-protein thioesterase 2 (Mus musculus) (UniProt Q9WTL7); conditions: Neuro2a, 3 nM
Chain of Acyl-protein thioesterase 2 (Mus musculus) (Q9WTL7 whole entry): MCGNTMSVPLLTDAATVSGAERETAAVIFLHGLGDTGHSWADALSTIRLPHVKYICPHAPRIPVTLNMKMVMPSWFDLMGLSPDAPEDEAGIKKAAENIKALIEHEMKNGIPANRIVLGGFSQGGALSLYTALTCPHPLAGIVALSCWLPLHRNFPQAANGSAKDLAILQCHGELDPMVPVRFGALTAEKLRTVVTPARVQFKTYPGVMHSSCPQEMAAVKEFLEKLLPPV

[5] = target: T3, Acyl-coenzyme A thioesterase 1 (Mus musculus) (UniProt O55137); conditions: Neuro2a, 3 nM
T3 sequence (whole entry): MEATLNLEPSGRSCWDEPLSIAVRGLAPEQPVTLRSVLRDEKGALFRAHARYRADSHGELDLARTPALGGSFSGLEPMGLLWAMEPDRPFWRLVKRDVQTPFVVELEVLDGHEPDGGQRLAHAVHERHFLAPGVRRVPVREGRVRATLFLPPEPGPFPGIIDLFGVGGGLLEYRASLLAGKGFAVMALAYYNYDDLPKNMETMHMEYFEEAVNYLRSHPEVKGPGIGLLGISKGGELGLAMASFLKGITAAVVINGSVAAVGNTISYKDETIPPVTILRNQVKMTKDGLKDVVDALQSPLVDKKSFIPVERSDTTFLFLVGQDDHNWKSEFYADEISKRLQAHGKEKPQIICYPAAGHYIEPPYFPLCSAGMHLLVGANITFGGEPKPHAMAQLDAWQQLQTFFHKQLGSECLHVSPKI

[6] = target: T4, Phospholipase DDHD1 (Mus musculus) (UniProt Q80YA3); conditions: Neuro2a, 3 nM
T4 sequence (whole entry): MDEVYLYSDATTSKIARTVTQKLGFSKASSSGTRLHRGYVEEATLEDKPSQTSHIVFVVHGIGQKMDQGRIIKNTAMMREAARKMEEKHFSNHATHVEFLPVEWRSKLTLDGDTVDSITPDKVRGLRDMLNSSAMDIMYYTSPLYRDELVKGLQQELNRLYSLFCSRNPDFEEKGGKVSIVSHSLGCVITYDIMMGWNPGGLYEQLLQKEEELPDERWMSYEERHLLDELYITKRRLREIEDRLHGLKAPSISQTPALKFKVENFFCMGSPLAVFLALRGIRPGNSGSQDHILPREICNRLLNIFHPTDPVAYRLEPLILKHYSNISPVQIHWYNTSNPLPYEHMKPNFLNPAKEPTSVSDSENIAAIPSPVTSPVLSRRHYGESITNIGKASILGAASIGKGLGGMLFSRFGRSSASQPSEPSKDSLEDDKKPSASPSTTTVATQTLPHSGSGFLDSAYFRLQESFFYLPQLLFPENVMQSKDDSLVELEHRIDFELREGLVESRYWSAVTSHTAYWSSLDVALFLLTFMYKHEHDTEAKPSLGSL

[7] = target: T5, Lysosomal phospholipase A and acyltransferase (Mus musculus) (UniProt Q8VEB4); conditions: Neuro2a, 3 nM
T5 sequence (whole entry): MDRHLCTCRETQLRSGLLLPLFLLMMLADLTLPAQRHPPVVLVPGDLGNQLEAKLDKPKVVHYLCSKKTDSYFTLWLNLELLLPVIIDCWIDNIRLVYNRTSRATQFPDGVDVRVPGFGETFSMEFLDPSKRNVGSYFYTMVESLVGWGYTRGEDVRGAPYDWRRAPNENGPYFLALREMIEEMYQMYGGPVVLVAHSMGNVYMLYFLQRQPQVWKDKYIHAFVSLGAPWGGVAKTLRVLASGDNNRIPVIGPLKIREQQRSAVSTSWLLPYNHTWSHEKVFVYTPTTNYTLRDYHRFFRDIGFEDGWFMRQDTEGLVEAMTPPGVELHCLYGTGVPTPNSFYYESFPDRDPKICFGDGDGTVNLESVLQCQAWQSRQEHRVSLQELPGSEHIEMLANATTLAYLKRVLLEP

Compound	inhibition [1] [%]	inhibition [2]	inhibition [3] [%]	inhibition [4] [%]	inhibition [5] [%]	inhibition [6] [%]	inhibition [7] [%]
O=C(N1CCCCC1c1ccccc1)n1cc(-c2ccc(-c3cccc(CO)c3)cc2)nn1 (racemic)	< 50	Active	< 50	< 50	< 50	< 50	< 50
O=C(O)c1cccc(-c2ccc(-c3cn(C(=O)N4CCCCC4Cc4ccccc4)nn3)cc2)c1 (racemic)	< 50	Active	< 50	< 50	< 50	< 50	< 50
O=C(c1cccc(-c2ccc(-c3cn(C(=O)N4CCCCC4c4ccccc4)nn3)cc2)c1)N1CCCCC1 (racemic)	< 50	Active	< 50	< 50	< 50	< 50	< 50
